Data on 2 molecules can be found in ChEMBL document CHEMBL2375332, “Novel quinolone substituted thiazolidin-4-ones as anti-inflammatory, anticancer agents: design, synthesis and biological screening” (Eur J Med Chem, 2013).

The subject of data set [1] is Rattus norvegicus. In words: Antiinflammatory activity in albino rat assessed as inhibition of carrageenan-induced paw edema at 10 mg/kg, po administered 1 hr prior to carrageenan-challenge measured after 3 hrs relative to control. The format is functional. An outline of the steps:
(§1)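 Charles Foster albino rats of either sex (150–200 g, pregnant females excluded), six per group, dosed orally; 1 h later 0.2 mL of 1% carrageenan in 0.9% NaCl injected into right hind paw subplantar tissue. Paw volume read by plethysmometer at injection and 3 h later. Control group received carrageenan only. % inhibition = 1–Dt/Dc×100. Mean ± S.D.; one-way ANOVA with Tukey's test.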

Data set [2] in a line: Antitumor activity against mouse EAC […] Swiss albino mouse assessed as increase in life span at 100 mg/kg, ip relative to vehicle-treated control. The class given is functional, Ehrlich. The following applies: route intraperitoneal. An outline of the steps:
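Female Swiss albino mice (6–8 weeks), six per group, inoculated i.p. on day 0 with 1×10⁶ viable EAC cells from donor ascites. Drug suspended in 0.25% CMC, given i.p. at 0.1 ml/10 g on days 10–14. Survival was monitored twice daily for 44 days. ILS(%) = [(MST treated/MST control) − 1]×100, where MST is total days survived divided by the number of animals.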

Data set [3] in a line: Antitumor activity against mouse EAC […] Swiss albino mouse assessed as change in body weight at 100 mg/kg, ip administered on day 10 measured on day 15 (reference value: 22.03 +/- 1.67%). The class given is functional, Ehrlich. The following applies: route intraperitoneal.
Data set [4] is described as follows: Antitumor activity against mouse EAC […] Swiss albino mouse assessed as change in body weight at 100 mg/kg, ip administered everyday from day 10 to day 14 measured on day 12 (reference value: 22.03 +/- 1.67%). The class given is functional, Ehrlich. The following applies: route intraperitoneal.
Data set [5] has as its system COLO 205. Briefly: Inhibition of NF-kappaB in human COLO205 cells assessed as Bax up-regulation at IC50 after 48 hrs by RT-PCR analysis. The class given is cell-based. The method in brief:
(§2)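 About 4x10⁶ COLO-205 cells/well treated at IC₅₀ dose for 48 h. Total RNA extracted with TRI Reagent and quantified. Bcl-2 and Bax measured by RT-PCR against GAPDH (40 cycles: 94 °C, 55 °C, 72 °C). Products run on 1.5% agarose gel and quantified by band densitometry.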

Data set [6] relates to COLO 205. In words: Inhibition of NF-kappaB in human COLO205 cells assessed as Bcl-2 down regulation at IC50 after 48 hrs by RT-PCR analysis. The class given is cell-based. An outline of the steps: as §2
For data set [7], the system named is COLO 205. Briefly: Induction of apoptosis in human COLO205 cells assessed as zeiosis at IC50 after 48 hrs by Hoechst 33258 staining-based inverted microscopic analysis. The format is functional, cell-based. An outline of the steps: (§3)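 COLO-205 cells seeded at 10⁵ cells/ml and grown to 70-80% confluency. Treated at IC₅₀ dose for 48 h. Fixed in 4% formaldehyde for 30 min at room temperature, stained with Hoechst 33258 for 15 min, washed three times with PBS. Imaged by inverted fluorescence microscope (excitation 340-380 nm, emission 465 nm) at 400x and scored for nuclear morphology.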

Data set [8] relates to COLO 205. Briefly: Induction of apoptosis in human COLO205 cells assessed as karyopyknosis at IC50 after 48 hrs by Hoechst 33258 staining-based inverted microscopic analysis. The class given is functional, cell-based. An outline of the steps:
as §3

Data set [9] has as its system COLO 205. Briefly: Induction of apoptosis in human COLO205 cells assessed as nuclear fragmentation at IC50 after 48 hrs by Hoechst 33258 staining-based inverted microscopic analysis. The format is functional, cell-based. An outline of the steps: as §3
Data set [10] relates to COLO 205. Briefly: Induction of apoptosis in human COLO205 cells assessed as late apoptotic cells at IC50 after 48 hrs by acridine orange-ethidium bromide staining assay. The class given is functional, cell-based. The method in brief:
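COLO-205 cells seeded at 10⁵ cells/ml, grown 24 h, then treated at IC₅₀ dose for 48 h. Floating and trypsinized adherent cells pooled, spun at 129 g for 5 min and washed in PBS. Stained with 1:1 acridine orange/ethidium bromide and viewed by fluorescence microscopy at 400x (green viable, orange-red apoptotic).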

The subject of data set [11] is ACHN. In words: Cytotoxicity against human ACHN cells […] by MTT assay. The format is functional, cell-based. In general terms: Tetrazolium assays rely on reduction of a dye to a coloured formazan, in cell work by metabolically active cells.
Data set [12] relates to COLO 205. In words: Cytotoxicity against human COLO205 cells […] by MTT assay. The class given is functional, cell-based.
Data set [13] deals with HeLa. In words: Cytotoxicity against human HeLa cells after 24 hrs by MTT assay. The class given is functional, cell-based.
Data set [14] has as its system BT-549. Briefly: Cytotoxicity against human BT549 cells after 24 hrs by MTT assay. The class given is functional, cell-based. The settings on record: BT-549, 24 h.
For data set [15], the system named is HeLa. Briefly: Cytotoxicity against human HeLa cells at 100 ug/ml […] by MTT assay. The format is cell-based.
The test system of data set [16] is BT-549. Briefly: Cytotoxicity against human BT549 cells at 100 ug/ml […] by MTT assay. The format is cell-based.
Data set [17] relates to Rattus norvegicus. Briefly: Antiinflammatory activity in albino rat assessed as inhibition of carrageenan-induced paw edema at 100 mg/kg, po administered 1 hr prior to carrageenan-challenge measured after 3 hrs relative to control. The class given is functional. An outline of the steps: as §1
(In the carrageenan paw model, swelling and tenderness develop within hours.)

≈ marks a conversion by molar mass, not a printed value. Calls of active or inactive are those of the source. The rule behind the calls is not given here.

Broadly, the inhibition in vivo is the drop in the measured response relative to a control, in per cent. Take `COc1ccc2c(c1)c(CC(=O)O)c(C)n2C(=O)c1ccc(Cl)cc1` [INDOMETHACIN]: the inhibition in vivo at 10 mg/kg in data set [1] came to 33.2%.

As a reminder, the IC50 is the concentration that inhibits the measured activity by half. Consider `Cc1cc(=O)[nH]c2cc(N3C(=O)CSC3c3cccs3)ccc12` (stereo not drawn), for which the Activity came to 77.09% in data set [2]; 3.86% in data set [3]; 6.66% in data set [4]; 83.762% in data set [15]; 63.163% in [16]. Further, the MST in data set [2] is 32.16 days. Besides, the inhibition result in data set [5] and in data set [6] was “Active” throughout. Moreover, the outcome in [7], in data set [8], in [9] and in data set [10] was Active. Moreover, the IC50 in [11] came to 44.7 µg/mL (≈ 131 µM); in [12] it was 20.7 µg/mL (≈ 60.6 µM); in data set [13], 27.1 µg/mL (≈ 79 µM); in data set [14] it was 43 µg/mL (≈ 126 µM). The inhibition in vivo at 100 mg/kg in data set [17] came to 18.6%.
